In the EternaBench riboswitch data:

Tested on: MS2 coat protein
Test: apparent Kd, MS2 coat protein; higher = weaker binding; RNA-MaP array; FMN 200 µM where present
In short: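 Green signal was scaled to red-channel RNA signal and control-cluster median Fmax, and the apparent Kd was taken as the median of filtered per-cluster binding-curve fits. The binding series used SNAP-549-labelled MS2 coat protein from 0.7 or 1.5 nM, doubling to 3 µM, on designs transcribed by stalled E. coli RNA polymerase on Illumina sequencing-chip clusters. Each series ran without and then with constant ligand in 100 mM Tris-HCl pH 7.5, 80 mM KCl, 4 mM MgCl2, BSA, DTT, yeast tRNA and Tween-20.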

[1] = designed as: OFF switch for flavin mononucleotide, no ligand
[2] = ligand present: flavin mononucleotide, designed as: OFF switch for flavin mononucleotide
[3] = designed as: ON switch for flavin mononucleotide, no ligand
[4] = ligand present: flavin mononucleotide, designed as: ON switch for flavin mononucleotide

Sequence	apparent Kd [1] [nM]	apparent Kd [2] [nM]	apparent Kd [3] [nM]	apparent Kd [4] [nM]
AUUAUAUAGGUAGGAUAUAGAAUAUUAUUUUAACAUGAGGAUCACCCAUGUAACCUUAUGUGUAGCUAGAAGGACCAUUUAUUA	78	154		
CACCCUGAUGUCAGGAUAUGCGCGUCGCGCCUCGAGCAGAAGGGACAUGAGGAUCACCCAUGUUGUCUCUUGGG	48.9	98.7		
CGGAAAAGGUAGGAUAUGCUAGACGAAAGUCUAGCAGAAGGACCUACAUGAGGAUCACCCAUGUGUCCAAUCCG	56.3	24.7		
AAGACACAUGAGGAUCACCCAUGUCAAGAGAGACGAGGAUAUCUGAAUUAAUUAAAUUAAGGAGAAGGCGUGAAAA			78.9	30.9
GCCAUCACAUGAGGAUAUGCUCGGGUUUCCCGAGCAGAAGGCAUGUCAUAGGACAUGAGGAUCACCCAUGUAGUUAAGAUGGCA			507	17.1
UUGGACGUCGUAGGAUAUGUAGGAAAUUCCUACAUGAGGAUCACCCAUGUUGACAUGGAAGAAGGACAGAAGGACGAUGUCCAU			262	12.4
CGGCUACCCAGUAUGGGUAUUUUUACAGAAGGCCAGGCACAUGAGGAUCACCCAUGUCAAGUUUUGGAGGAUAUGUUAGUGUCG			5.58	4.25
AAUUUAAUACAUGAGGAUCACCCAUGUAAAUUAAUUAAGAUCUAGGAUAUCAGCUCGAAUAGAGCUGAGAAGGAGAUCACAUGU			17.4	15.1
UAUUAAUACGAAGGAUAUGGUUACAUGAGGAUCACCCAUGUAUGUAUAUUGAUCUAGAUUUUUAACCAGAAGGUCGUGAGUAAA	34.9	59		
UAAUAAAGUGUGAGGAUAUGCUGGUCCAUAGAUCAGCAGAAGGCACAUGAGGAUCACCCAUGUAAUAUAUAAAU	28.4	145		
UUAAUUUGAUGAUAUUAUGAUAUUAGAAGGCUGUACAUGUUGAUACAUGAGGAUCACCCAUGUAUAGAGGAUAUAGACAAUUUU	27.8	57.3		
CGGCGCUGUCGAGAGGAUAUGCGGUGAUGGACAUGAGGAUCACCCAUGUUAGCGAUAGCAUCACGGUAGAAGGCUCCACAGCCGU			31.8	13
CGAUGUUAUGCAGGAUAUCUCUCUUGUUUGAGGAGAGAAGGGCAUAGGGAGACAUACGCCUUAUUACAUGAGGAUCACCCAUGU	8.83	8		
AGGAUAGGAAACUUUGUCCAUUGUACAGAAGGCCAACAUGAGGAUCACCCAUGUAAGAAAAGGAUGGAGGAUAUGUAUAGGGCC			25.8	12.3
AUUAUAUAGACAGGAUAUUGAUUAUUAUUUUAACAUGAGGAUCACCCAUGUAACCUUAUGUGUAGCAAGAAGGGUCAUUUAUUA	84.3	185		
CGGGCGCGAGUAGGAUAUGUAUAUUUGCCGGGUCCGUGAUCACAUGAGGAUCACCCAUGUGGUAAGCAGAAGGAUUCGGUCCGA	6.04	7.8		
GCGUUGUACGAGAAGGCCAAUACAUGAGGAUCACCCAUGUUAAGUUGUUUUGGAGGAUAUCGAUCACAUUCAAUAAUGCAACGC	6.71	5.77		
ACCGUAUGAACAUGAGGAUCACCCAUGUAUCCGAAAGGGAAUGAGGAUAUCGAUAGCAAAGCUAUCGAGAAGGCAUGGGACGGU			460	434
AAACAGUACGAGAAGGGCUACAUGAGGAUCACCCAUGUAGACGGUCGUGUGGCAGGAUAUCGAACACACCCAAAACGGUGCGUU	5.9	7.43		
GGGUUUGGUGUGAGGAUAUCGGGCCCGAAAGGGUUUGAGAAGGCACAUGAGGAUCACCCAUGUAAGCCGGGCCC	22.8	17.2		
GUACUUGUGCAGAAGGGCAUUGAUUUAGGUUGUUAGGUUGAUCAGAUAUGCAGGAUAUGCUAUACAUGAGGAUCACCCAUGUUC			92	11.7
GACAAUCUAUCUGAGGAUAUCAUGAAAAAAACAUGAGGAUCACCCAUGUGCAGGAAAACUGCAUAUGAGAAGGCAGAUAGAUUGC			678	27.4
UAUAUAAUAUUUCACAUGAGGAUCACCCAUGUACAUGGGAUAGAGGAUAUACAAAUAUUAGUGGUGUAGAAGGUUAAUAUAUAU	158	101		
AUUAUUAUAAAUUAAGGAAGAAUCAGAAGGCGUUACAUGAGGAUCACCCAUGUUUUGUAUAGUAACGAGGAUAUGAUAUGGAAA	17.5	14		
GCGUAAGUCACAGGAUAUCCAACAUGAGGAUCACCCAUGUAAAAGUGCCGCAUUAGAAUGCGACUGGAGAAGGGUGAUUCGUCG			51.3	23.4
AAAUAAACUAGCAUAAUAACCUCACAUGAGGAUCACCCAUGUAAGGAUAUCUGUCCUAAAAGGACAGAGAAGGUACGUGCUAGG	4.72	4.88		
AACAGCUCGUCAGGAUAUAUUUUCCUUUUAUGUAUUUAUGUACAUGAGGAUCACCCAUGUUGUUUGUAGAAGGGACGAGCUGAA	27.5	35.7		
CCGGAUAUGCAGGAUAUCGUAUCGGAAACGAUACGAGAAGGGUAUACAUGAGGAUCACCCAUGUGUCCUACCGG	23	33.1		

Sequence	apparent Kd [1] [nM]	apparent Kd [2] [nM]	apparent Kd [3] [nM]	apparent Kd [4] [nM]
UGUCGGAGCAGAGGAUAUUACAUGAGGAUCACCCAUGUAUGAACCCAUAGCUGGAAACAGCAAUGUAAGAAGGCUGCUCCGACA	8.97	82.4		
UUGUUAUAUGUAGGAUAUGCGUAUUAUUAUUAUGCAGAAGGACAUGAGGAUCACCCAUGUAUAUUAUUAUUAUAUAUUAUAUAU	27.9	43.7		
CGGUACUAGGGAGGAUAUGGGAAGAUACAUGAGGAUCACCCAUGUUUAAGAAUGCCGAGAGGCAACUAGAAGGCCCUAGUACCU			353	20.7
AUAUCGUUAUCAGGAUAUGGACAGGCCUGUCCGUAUUGAGACAGUAACAUGAGGAUCACCCAUGUCCAGAAGGGAUCGAUGUAU	54.2	48.6		
CCGGAAAUGGAGGAUAUAGGAGUCGAUAGACACCUAGAAGGUCAUACAUGAGGAUCACCCAUGUGUCCUACCGG	17.2	19.1		
UUGUACGUCGUAGGAUAUGUAGGAUAUUCCUACAUGAGGAUCACCCAUGUUGACAUGGAAGAAGGACAGAAGGACGAUGUCCAU			429	7.83
AGUUAAUAUCGAGGAUAUCCUCAUAGACAUGAGGAUCACCCAUGUUAACAUGGAGAAGGCGAUAUUAACAGCAUGUUACAUGCA			231	26.8
UGCUUCGUGUAAGGAUAUGCUGCCGUUUCGGCUGCAGAAGGUACUAUAAUACAUGAGGAUCACCCAUGUCUCUCGCUUUGCGGG			55.9	26.6
GGAUCGAGUGUGAGGAUAUGCUGGUCCUUGGAUCAGCAGAAGGCACAUGAGGAUCACCCAUGUGGUAACGGUCC	190	537		
GCGGUACAUGAGGAUCACCCAUGUCAGGAUAUCCGCUGUUUGUUAAUAAACAGGCGGUGGAGAAGGGACUUCGC	34.9	36.7		
UAUGAGCGAGGAUAUGCUUGGGACUGUCGGAAGGUGGCGGGACAUGAGGAUCACCCAUGUAGAAGGCGCGAGCG	70.7	82.8		
GGAUAUAUUACAUGAGGAUCACCCAUGUCAGAAAGGGUAAUCAGAAGGUACUAUUAGAGAAAGAGUAAGGAUAUGAUUAUAUCC			630	147
AACGAGGCAGGAUAUACAUGAGGAUCACCCAUGUGCUUGCAUGGCGUGGGAAGUCAUCGUAGAAGGGCCAUGCC	154	74.2		
CGCAUGCGUAGAAUUAGCUGCUGACAGGAUAUGACAUGAGGAUCACCCAUGUGAUUUAAGAAGAGUCAGAAGGGUCACGAUGCG	7.8	13.5		
UUAUGGCUAGGAUAUGCACGUGCAUGUUCAAGUCAAAGAAGACAUGAGGAUCACCCAUGUAGAAGGAGCGGUAC	37.8	24.2		
GUGCAUACGUGAGGAUAUGUAUUAGAUAGUGGUACAGAAGGCAUGUCUGAUGACAUGAGGAUCACCCAUGUUGGCACAAUGCGC			51.5	30.2
GGAUAGGACAGAGGAUAUACGUGCUGGAGAUACUAGCAAAAUUUCCUCACAUGAGGAUCACCCAUGUAGAAGGCUGUCCUAUCG	32.6	478		
CGACAUUACACAGGAUAUCCUCGACUUUGUCGAGGAGAAGGGUGUAAACAUGAGGAUCACCCAUGUAUAAUGUCGAAAUAUAAU			221	28.9
AAACACGGACAUGAGGAUCACCCAUGUGGCGAUAGCCUUGGGAGAAGGUAUAAAUAAAAUAAUAAUUAGGAUAUUCAUACCGUG			275	108
GGGCUUUGGGAGAAGGUACAUUAAAUUAGUUUAACAUGAGGAUCACCCAUGUAAGGAUAUCCCAUCUUGUAUUAUUAUACAGCC	11	13.3		
UGAUCACAUGAGGAUCACCCAUGUCAGGAUAUCGUCACUGGAGCUUCGGCUCCAGUGACGAGAAGGGAUAUAAU	91.5	197		
GUAGAGUAAGGAUAUGUAGAAUAGGAUAGAAUGGUUAGAAUGCAGAAGGUACAUGAGGAUCACCCAUGUAAUGU	22.1	21.1		
GUAGAGUCAGGAUAUACAAAACCAUCGAUAGAUGGAUCCAUACAUGAGGAUCACCCAUGUAGAAGGGACUCUAC	20.3	21.5		
AAGCGACAUGAGGAUCACCCAUGUAGCAGGGUCAGAGGAUAUUUGAGCUUGGUGAGGGUUAAAGAAGGUUGAAAUC			25.2	33.1
UCGUACAUUCGAGGAUAUCGGUGAUUAAUAAUACGAGAAGGCGAUUUAAGGCAUAAAGCCUUAGACAUGAGGAUCACCCAUGUA			107	70.5
GAUAGGACAGAGAAGGACAUAGCUAGAGAUACUAGCAUAAGAACUUCAACAUGAGGAUCACCCAUGUAGGAUAUCUGUCCUAUC	6.88	8.76		
AAGAACUGAGGAUAUGCAAAAGGGAAAGCUGAUCCUCAUCUACAUGAGGAUCACCCAUGUAGAAGGCGGGAAAU	49.4	50.5		
